1 molecule from ChEMBL document CHEMBL4334451, “Natural Alkaloid Berberine Activity against Pseudomonas aeruginosa MexXY-Mediated Aminoglycoside Resistance: In Silico and in Vitro Studies” (J Nat Prod, 2019) can be followed below.

The target of data set [1] is T1, MexXY/OprM (Pseudomonas aeruginosa (strain ATCC 15692 / DSM 22644 / CIP 104116 / JCM14847 / LMG 12228 / 1C / PRS 101 / PAO1)) (UniProt Q51487+Q9ZNG9+Q9ZNG8). Put plainly: Inhibition of MexXY/OPRM in Pseudomonas aeruginosa C15 assessed as bacterial growth up to 320 ug/ml incubated for 24 to 48 hrs by broth microdilution method. The format is protein-complex assay. In a few lines:
(§1)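 Broth microdilution following CLSI guidelines, with P. aeruginosa ATCC 27853 as reference strain. Berberine was tested at 2-fold concentrations from 10 to 320 µg/ml, dissolved in 50% DMSO/50% methanol, with the top concentration set to keep final DMSO close to 1%. Plates were incubated at 37°C and read for visible growth at 24 and 48 h.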
(In general: In broth dilution the organism is exposed to a series of concentrations in liquid medium.)

Data set [2] deals with T1, MexXY/OprM (Pseudomonas aeruginosa (strain ATCC 15692 / DSM 22644 / CIP 104116 / JCM14847 / LMG 12228 / 1C / PRS 101 / PAO1)). The data set is described as follows: Inhibition of MexXY/OPRM in Pseudomonas aeruginosa C25 assessed as reduction in bacterial resistance to tobramycin by measuring tobramycin MIC at 80 ug/ml incubated for 24 to 48 hrs by broth microdilution method (reference value: 16 ug/ml). It is filed as protein-complex assay.

Data set [3] has the same target. Put plainly: Inhibition of MexXY/OPRM in Pseudomonas aeruginosa C98 assessed as reduction in bacterial resistance to tobramycin by measuring tobramycin MIC at 80 ug/ml incubated for 24 to 48 hrs by broth microdilution method (reference value: 64 ug/ml). The format is protein-complex assay. The essentials: (§2)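 Broth microdilution per CLSI, with P. aeruginosa ATCC 27853 as reference strain, in 2-fold dilution series. Plates were incubated at 37°C and read for visible growth at 24 and 48 h. Berberine stock was in 50% DMSO/50% methanol, with final DMSO kept near 1%. Berberine was tested at 10–320 µg/ml, alone or at a fixed level with serial tobramycin.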

The target is the same in data set [4]. The data set is described as follows: Inhibition of MexXY/OPRM in Pseudomonas aeruginosa C84 assessed as reduction in bacterial resistance to tobramycin by measuring tobramycin MIC at 80 ug/ml incubated for 24 to 48 hrs by broth microdilution method (reference value: 0.5 ug/ml). The format is protein-complex assay. In a few lines: as §2
For data set [5] the target is unchanged. The data set is described as follows: Inhibition of MexXY/OPRM in Pseudomonas aeruginosa AR51 assessed as reduction in bacterial resistance to tobramycin by measuring tobramycin MIC at 80 ug/ml incubated for 24 to 48 hrs by broth microdilution method (reference value: 16 ug/ml). It is filed as protein-complex assay.
Data set [6] has the same target. Put plainly: Inhibition of MexXY/OPRM in Pseudomonas aeruginosa C95 assessed as bacterial growth up to 320 ug/ml incubated for 24 to 48 hrs by broth microdilution method. The format is protein-complex assay. In a few lines:
as §2

Data set [7] has the same target. The data set is described as follows: Inhibition of MexXY/OPRM in Pseudomonas aeruginosa C104 assessed as bacterial growth up to 320 ug/ml incubated for 24 to 48 hrs by broth microdilution method. The format is protein-complex assay. The essentials: as §1
Data set [8] shares this target. The data set is described as follows: Inhibition of MexXY/OPRM in Pseudomonas aeruginosa C6 assessed as reduction in bacterial resistance to tobramycin by measuring tobramycin MIC at 80 ug/ml incubated for 24 to 48 hrs by broth microdilution method (reference value: 2 ug/ml). The format is protein-complex assay.
The target is the same in data set [9]. Put plainly: Inhibition of MexXY/OPRM in Pseudomonas aeruginosa C104 assessed as reduction in bacterial resistance to tobramycin by measuring fold reduction in tobramycin MIC at 80 ug/ml incubated for 24 to 48 hrs by broth microdilution method. It is filed as protein-complex assay.
The target is the same in data set [10]. The data set is described as follows: Inhibition of MexXY/OPRM in Pseudomonas aeruginosa C54 assessed as bacterial growth up to 320 ug/ml incubated for 24 to 48 hrs by broth microdilution method. The format is protein-complex assay. The essentials:
as §1

Data set [11] has the same target. The data set is described as follows: Inhibition of MexXY/OPRM in Pseudomonas aeruginosa C31 assessed as bacterial growth up to 320 ug/ml incubated for 24 to 48 hrs by broth microdilution method. It is filed as protein-complex assay. The essentials: as §1
For data set [12] the target is unchanged. Put plainly: Inhibition of MexXY/OPRM in Pseudomonas aeruginosa C89 assessed as reduction in bacterial resistance to tobramycin by measuring fold reduction in tobramycin MIC at 80 ug/ml incubated for 24 to 48 hrs by broth microdilution method. It is filed as protein-complex assay. In a few lines:
(§3)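 Tobramycin MIC by CLSI broth microdilution at 37°C, read at 24 and 48 h, with and without a fixed berberine concentration selected from checkerboard assays. Berberine stock was in 50% DMSO/50% methanol, final DMSO about 1%. A 2-fold decrease in tobramycin MIC was scored as synergy.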

Data set [13] has the same target. Put plainly: Inhibition of MexXY/OPRM in Pseudomonas aeruginosa C54 assessed as reduction in bacterial resistance to tobramycin by measuring tobramycin MIC at 80 ug/ml incubated for 24 to 48 hrs by broth microdilution method (reference value: 32 ug/ml). It is filed as protein-complex assay.
Data set [14] has the same target. The data set is described as follows: Inhibition of MexXY/OPRM in Pseudomonas aeruginosa C93 assessed as reduction in bacterial resistance to tobramycin by measuring tobramycin MIC at 80 ug/ml incubated for 24 to 48 hrs by broth microdilution method (reference value: >128 ug/ml). It is filed as protein-complex assay. The essentials: as §2
For data set [15] the target is unchanged. The data set is described as follows: Inhibition of MexXY/OPRM in Pseudomonas aeruginosa C25 assessed as reduction in bacterial resistance to tobramycin by measuring fold reduction in tobramycin MIC at 80 ug/ml incubated for 24 to 48 hrs by broth microdilution method. It is filed as protein-complex assay.
Data set [16] has the same target. Put plainly: Inhibition of MexXY/OPRM in Pseudomonas aeruginosa C95 assessed as reduction in bacterial resistance to tobramycin by measuring fold reduction in tobramycin MIC at 80 ug/ml incubated for 24 to 48 hrs by broth microdilution method. The format is protein-complex assay. The essentials: as §3
For data set [17] the target is unchanged. The data set is described as follows: Inhibition of MexXY/OPRM in Pseudomonas aeruginosa C70 assessed as bacterial growth up to 320 ug/ml incubated for 24 to 48 hrs by broth microdilution method. The format is protein-complex assay. In a few lines: as §1
Another data set relates to Erythrocyte. The data set is described as follows: Hemolytic activity in human RBC at 10 to 320 ug/ml incubated for 1 hr by spectrophotometry. It is filed as ADME, cell-based. The essentials:
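Fresh heparinized human blood diluted in PBS pH 7.4, washed 3x, resuspended to ~20 vol%. Erythrocyte suspension mixed 1:1 with 1:2 serial berberine dilutions in PBS. PBS served as negative control, 0.2 vol% Triton X-100 as positive control.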

Data set [18] addresses T1, MexXY/OprM (Pseudomonas aeruginosa (strain ATCC 15692 / DSM 22644 / CIP 104116 / JCM14847 / LMG 12228 / 1C / PRS 101 / PAO1)). Put plainly: Inhibition of MexXY/OPRM in Pseudomonas aeruginosa C76 assessed as reduction in bacterial resistance to tobramycin by measuring tobramycin MIC at 80 ug/ml incubated for 24 to 48 hrs by broth microdilution method (reference value: 32 ug/ml). The format is protein-complex assay.

For data set [19] the target is unchanged. The data set is described as follows: Inhibition of MexXY/OPRM in Pseudomonas aeruginosa C61 assessed as bacterial growth up to 320 ug/ml incubated for 24 to 48 hrs by broth microdilution method. It is filed as protein-complex assay. The essentials: as §1
Data set [20] has the same target. Put plainly: Inhibition of MexXY/OPRM in Pseudomonas aeruginosa C67 assessed as bacterial growth up to 320 ug/ml incubated for 24 to 48 hrs by broth microdilution method. The format is protein-complex assay. The essentials:
as §1

Data set [21] shares this target. Put plainly: Inhibition of MexXY/OPRM in Pseudomonas aeruginosa C30 assessed as bacterial growth up to 320 ug/ml incubated for 24 to 48 hrs by broth microdilution method. The format is protein-complex assay. In a few lines:
as §1

Data set [22] has the same target. Put plainly: Inhibition of MexXY/OPRM in Pseudomonas aeruginosa C31 assessed as reduction in bacterial resistance to tobramycin by measuring tobramycin MIC at 80 ug/ml incubated for 24 to 48 hrs by broth microdilution method (reference value: 8 ug/ml). The format is protein-complex assay.

The source made the active and inactive calls. The calls are words filed in the database; no cut-off is given here. Where only a bound is given, the exact number is not on record here.

As to `COc1ccc2cc3[n+](cc2c1OC)CCc1cc2c(cc1-3)OCO2` [BERBERINE], the inhibition entry in data set [1], in data set [6], in data set [7], in data set [10], in data set [11] and in [17] was “inactive” each time. The inhibition result in data set [19], in data set [20] and in data set [21] was “inactive” in each case. Besides, the MIC in [2] came to 1 µg/mL; in data set [3] it was 32 µg/mL; in data set [4], 0.125 µg/mL; in [5] it was 8 µg/mL; in data set [8] it was 0.5 µg/mL; in data set [13], 16 µg/mL. Further, the MIC stood at 64 µg/mL in [14], 16 µg/mL in data set [18] and 8 µg/mL in data set [22]. Also, the fold change (FC) in data set [9] is more than 2; in data set [12], more than 2; in [15], 16; in data set [16] it was more than 2. In addition, in the data set on Erythrocyte, the Activity result is on record as “Non-Toxic”.
